Screening results from PubChem BioAssay.
Ecoli tolC – E. coli tolC mutant growth inhibition. actives 2.2% (n = 65,000). E. coli BW25113 tolC mutant growth, OD615. growth inhibition, % at 10 µM (by protocol);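 active = growth inhibition at or above a cutoff equal to the mean over every tested compound plus 3 SD, cut at about 60% in these data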;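 note: growth measured after 20 h incubation at 37 °C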
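Test system: E. coli BW25113 ΔtolC::kan bacteria; incubation: 37 °C, 20 h exposure; medium: LB broth supplemented with 50 µg/mL kanamycin; read-out basis: percent growth inhibition; signal: A615 absorbance measurement; compound: 10 µM final, single dose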
H69AR inhibit – blocks growth of human H69AR lung tumor cells. H69AR lung tumor viability, ATP luminescence, 72 h; active compounds read low. actives 6% (n = 85,000). AID 598. viability, % at 10 µM;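 active = viability at or below 40%; inactive = viability above 40%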;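 note: multidrug resistant small cell line overexpressing MRP-1 efflux transporter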
Jurkat viability – cytotoxic compounds reducing Jurkat cell viability; Jurkat E6.1 viability, ATP luminescence, 48 h; inhibition, % at 4 µM; actives 1.2% (n = 56,000); AID 463;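 active = inhibition above the mean inhibition of all tested compounds plus 3 SD, cut at about 28% in these data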
Lung fibro prol – blocks proliferation of human lung fibroblasts; LL 47 human lung fibroblast viability, ATP luminescence; active compounds read low; viability, % at 10 µM; actives 1.1% (n = 85,000); AID 719;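 active = viability at or below 50% in the single dose screen; inactive = viability above 50%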;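 note: compound exposure lasted 72 h before the ATP readout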
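test system = LL 47 human lung fibroblasts | amount = 1,150 fibroblasts seeded per well | medium = 15% FBS in IMEM | times = overnight cell rest, 72 h compound treatment at 37 °C | measured by = CellTiter-Glo luminescence measuring cellular ATP | read-out = viability percentage against median untreated-cell control | benchmarks = cell-only wells, no compound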
HUVEC prolif 384 – blocks proliferation of human endothelial cells. viability, % at 10 µM (by protocol). HUVEC proliferation, CellTiter-Glo luminescence, 72 h; active compounds read low. AID 648. actives 1.1% (n = 86,000);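 active = viability at or below 30%; inactive = viability above 30%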
Ecoli WT expand – growth inhibitors of E. coli BW25113 wild type; actives 0.15% (n = 98,000); growth inhibition, % at 100 µM; AID 710; OD600 absorbance;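 active = growth inhibition above about 50% at one test dose, limit read from the data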;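 note: growth measured after 20 h incubation at 37 °C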
Of the large screens only hits and unclear results are named; the others gave an inactive call. Most compounds without a hit are left out; they make up all but 6.4% or so of the library.

COc1ccccc1N1CCN(c2nc(-c3ccccc3)cc(C(F)(F)F)n2)CC1	none (no result: Jurkat viability)
Cn1nc(-c2ccc(Cl)cc2)c2cc(C(=O)NCCCN3CCCC3)sc21	H69AR inhibit 0.9, Lung fibro prol 14, HUVEC prolif 384 1.7
C=CCc1ccc(OCCOc2cccc3ccc(C)nc23)c(OC)c1	none (no result: Ecoli tolC, H69AR inhibit, Jurkat viability, Lung fibro prol, HUVEC prolif 384)
CCOC(=O)N1CCN(C(=O)c2ccccc2-c2ccccc2)CC1	H69AR inhibit 19, Jurkat viability 79 (no result: Ecoli WT expand)
COc1ccccc1C(=O)O/N=C(/C)c1ccc(N2C(=O)C3CCCCC3C2=O)cc1 (stereo not drawn)	none (no result: Ecoli tolC, H69AR inhibit, Jurkat viability, Lung fibro prol, HUVEC prolif 384)
CCN(CC)CC#CCC(C)(c1ccccc1)c1ccccc1	none (no result: Ecoli tolC, H69AR inhibit, Jurkat viability, Lung fibro prol, HUVEC prolif 384)
CCCCCCOC(=O)C(C#N)c1nc2ccccc2nc1N1CCN(CC)CC1 (stereo not drawn)	HUVEC prolif 384 4.3
CC(C)(C)N=C1NC(=NC(C)(C)C)c2ccccc21	none
Cc1cccc(CN2CCN(C(c3ccccc3)c3ccc(Cl)cc3)CC2)c1 (stereo not drawn)	none (no result: Jurkat viability, Ecoli WT expand)
COc1ccc(-c2cc(-c3cccs3)c(C#N)c(SCC(=O)NCc3ccccc3OC)n2)cc1	H69AR inhibit 11, Lung fibro prol 49 (no result: Ecoli tolC, Jurkat viability)
COc1ccc(S(=O)(=O)N2CCC(C(=O)Nc3cccc(Cl)c3)CC2)cc1OC	none (no result: H69AR inhibit, Lung fibro prol, HUVEC prolif 384)
CCCCCCOC(=O)C(C#N)c1nc2ccccc2nc1N1CCOCC1 (stereo not drawn)	none
O=C(O)CC(c1cccc2ccccc12)n1cccc1 (stereo not drawn)	none (no result: Ecoli tolC, Jurkat viability)
Cn1c(=O)n(Cc2ccccc2F)c(=O)c2c1nc1n2CCCN1CCc1ccccc1	none (no result: H69AR inhibit)
Cc1ccc2c(c1)NC(=O)C(CC(=O)NCCCN1CCCCC1)O2 (stereo not drawn)	none
Cc1nn(-c2ccccc2)c2sc(C(=O)N(CC(=O)NC(C)(C)C)Cc3ccco3)cc12	Ecoli tolC 74.9
N#Cc1nc(COc2ccc(-c3ccccc3)cc2)oc1NCCCN1CCOCC1	HUVEC prolif 384 6.3
Cc1ccccc1NC(=O)CN(C)S(=O)(=O)c1cccc2cccnc12	none
Cc1ccc2c(CC(=O)OCc3nc(N)nc(Nc4ccccc4C)n3)coc2c1	Ecoli tolC 72
CCN(CC)CCCN(Cc1cc2cc3c(cc2[nH]c1=O)OCCO3)C(=O)Nc1ccc(F)cc1	none
Cc1cccc(-n2nnc(C(=O)NCc3ccccc3)c2N)c1	none
CN1C(=O)NC(c2cccc(O)c2)C(C(=O)c2cccs2)C1(O)C(F)(F)F (stereo not drawn)	Ecoli WT expand 75
Cc1ccccc1-n1c(=O)/c(=C\c2ccco2)s/c1=C(/C#N)C(=O)Nc1ccccc1	none (no result: Jurkat viability)
Cc1nnc(Sc2nc3ccccc3o2)c2ccccc12	H69AR inhibit 6.8
CC(C)(C)c1nnc2sc(SCC(=O)c3cccs3)nn2c1=O	H69AR inhibit 14 (no result: Jurkat viability)
Cn1c(C(=O)OC(C(=O)NC2CCCCC2)c2ccncc2)cc2sccc21 (stereo not drawn)	H69AR inhibit 23
CC(=O)n1cc(C(C[N+](=O)[O-])SCCN)c2ccccc21 (stereo not drawn)	H69AR inhibit 1.6, Lung fibro prol 24.4, HUVEC prolif 384 21.6 (no result: Ecoli tolC, Jurkat viability)
CCOc1ccccc1C(=O)Nc1cc(Cl)ccc1O	Ecoli tolC 100, H69AR inhibit 30
COc1ccc2cc(CN(Cc3ccco3)Cc3nnnn3C3CCCCC3)c(=O)[nH]c2c1	none
CCOc1ccc(N2C(=O)CC(SC(=NC)Nc3ccc4c(c3)OCO4)C2=O)cc1 (stereo not drawn)	none (no result: Ecoli tolC, H69AR inhibit, Jurkat viability, Lung fibro prol, HUVEC prolif 384)
Cn1cc(SCC(=O)O)c2ccccc21	none (no result: Ecoli tolC, Jurkat viability)
CCn1c(NC(=O)c2cccc(Cn3cc(Cl)cn3)c2)nc2ccccc21	Jurkat viability 75
Cc1ccc(CSc2nnc(-c3cccnc3)n2N)cc1	none (no result: Ecoli tolC, Jurkat viability)
Cc1ccc(-c2nnc(Sc3nc4ccccc4o3)c3ccccc23)cc1	none (no result: Ecoli tolC, H69AR inhibit, Jurkat viability, Lung fibro prol, HUVEC prolif 384)
Cc1ccc2c(c1)NC(=O)C(CC(=O)NCCCN1CCN(c3cc(Cl)ccc3C)CC1)O2 (stereo not drawn)	Ecoli tolC 71, HUVEC prolif 384 2.9
N=c1ccn(Cc2ccc(Cl)cc2Cl)cc1	none (no result: Ecoli tolC, Jurkat viability)
C=CCOC(=O)C(C#N)c1nc2ccccc2nc1N1CCCC1 (stereo not drawn)	Ecoli tolC 96
Cc1ccc(C(=O)CSc2nnc(-c3cccnc3)n2N)cc1	H69AR inhibit 27
CCOc1ccc(NC(=NCc2ccc3c(c2)OCO3)SC2CC(=O)N(c3ccc(OCC)cc3)C2=O)cc1 (stereo not drawn)	Lung fibro prol 43.3, HUVEC prolif 384 25.9 (no result: Ecoli tolC, Jurkat viability, Ecoli WT expand)
Cc1cccnc1NCc1ccc(O)c2ncccc12	H69AR inhibit 13.4
O=S(=O)(Nc1ncnc2sc3c(c12)CCC3)c1ccc(Cl)s1	Ecoli tolC 63
